Measured values taken from ChEMBL document CHEMBL2396538, “Synthesis and biological evaluation of a novel series of aryl S,N-ketene acetals as antileishmanial agents” (Bioorg Med Chem Lett, 2013).
Activity calls are given as the source filed them. The calls are words filed in the database; no cut-off is given here.

Legend:
Leishmania donovani [1] = test: Antileishmanial activity against amastigote stage of Leishmania donovani infected in mouse J774A.1 cells assessed as parasite growth inhibition after 72 hrs by luciferase reporter gene assay; format: functional, organism-based; settings: J774.A1, 72 h
Outline: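 Mouse macrophage J-774A.1 cells (4 × 10^3/100 µL) were seeded, then infected with luciferase-transfected L. donovani promastigotes (4 × 10^4/100 µL), which transformed into intracellular amastigotes. Compounds at 0.62–40 µM for 72 h in CO₂ incubator. Medium replaced with PBS plus Steady-Glo; luminescence read. Growth inhibition versus untreated controls; IC₅₀ derived.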

[2] = Cytotoxicity against african green monkey vero cells assessed as cell viability after 72 hrs by MTT assay; format: cell-based; settings: chlorocebus sabaeus
Outline: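 Exponentially growing Vero monkey kidney […] incubated with compounds for 72 h; viable cells detected with MTT (Mosmann method); CC₅₀ estimated.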

[3] = (§1) Selectivity index, ratio of CC50 for african green monkey vero cells to IC50 for amastigote stage of Leishmania donovani infected in mouse J774A.1 cells; format: functional
Outline: (§2)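 Selectivity index calculated as CC₅₀ (Vero cells, 72 h MTT) divided by IC₅₀ against intracellular amastigotes in luciferase-reporter J-774A.1 macrophage assay.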

Leishmania donovani [4] = test: Antileishmanial activity against promastigote stage of Leishmania donovani assessed as parasite growth inhibition at 25 uM after 72 hrs by luciferase reporter gene assay relative to untreated control; format: functional; settings: for inhibition of growth at 25 µM: read-out: GI
Outline: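 Luciferase-transfected L. donovani promastigotes (5 × 10^5/100 µL) exposed to compounds for 72 h. Suspension mixed 1:1 with Steady-Glo reagent; luminescence read as relative luminescence units. Inhibition calculated from luciferase activity of treated versus untreated parasites.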

Leishmania donovani [5] = test: Antileishmanial activity against amastigote stage of Leishmania donovani infected in golden hamster assessed as inhibition of parasite multiplication at 50 mg/kg, ip administered 5 days measured on day 7 by Giemsa staining assay relative to control; format: functional; settings: for inhibition in vivo at 50 mg/kg: route intraperitoneal
Outline: (§3)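 Golden hamster L. donovani model; 50 mg/kg given ip for 5 days. Biopsies were taken on day 7 after the last dose, and amastigotes were counted by Giemsa staining. Percent inhibition was derived by comparing infection intensity in treated versus untreated animals and against the initial count in treated animals.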

Leishmania donovani [6] = test: Antileishmanial activity against Leishmania donovani infected in hamster assessed as inhibition of parasite multiplication relative to control; format: functional; outline: as §3
[7] = Metabolic stability in hamster liver microsomes at 25 uM by HPLC analysis in absence of NADPH and presence of CYP suicidal inhibitor 1-ABZT; settings: cricetinae
Syrian golden hamster = test: Toxicity in golden hamster at 50 mg/kg, ip and po administered 5 days measured on day 7; format: organism-based, Mesocricetus auratus; set-up: dose 50 mg/kg, route oral; settings: in vivo, 120 h
Leishmania donovani [8] = test: Antileishmanial activity against amastigote stage of Leishmania donovani infected in golden hamster assessed as inhibition of parasite multiplication at 50 mg/kg, po administered 5 days measured on day 7 by Giemsa staining assay relative to control; format: functional
Outline: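 L. donovani-infected hamsters received 50 mg/kg orally for 5 days. Post-treatment biopsy was on day 7 after the last dose, with Giemsa-stained amastigote counts. Percent inhibition came from comparing treated animals with untreated animals and with the treated animals' initial counts.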

Vero = test: as §1; format: functional; outline: as §2

Row | Compound | IC50 (Leishmania donovani [1]) [µM] | CC50 at 72 h [2] [µM] | Ratio CC50/IC50 [3] | inhibition of growth at 25 µM (Leishmania donovani [4]) [%] | inhibition (Leishmania donovani [5]) | inhibition in vivo at 50 mg/kg (Leishmania donovani [5]) [%] | growth inhibition (GI) (Leishmania donovani [4]) | inhibition (INH) (Leishmania donovani [6]) [%] | Stability [7] | Activity (Syrian golden hamster) | inhibition in vivo at 50 mg/kg (Leishmania donovani [8]) [%] | Ratio CC50/IC50 (Vero)
1 | COc1cc(/C=C/C(=O)/C=C(\NCc2ccccc2)SC)cc(OC)c1OC | 2 | 71.5 | 36 | 98.6 | inactive | – | – | – | – | – | – | –
2 | COc1ccc(N/C(=C\C(=O)/C=C/c2cc(OC)c(OC)c(OC)c2)SC)cc1 | 2.6 | 184 | 69 | 99.1 | – | 32 | – | – | – | – | – | –
3 | COc1cc(/C=C/C(=O)/C=C(\NC2CCCCC2)SC)cc(OC)c1OC | 3.5 | 22.7 | 7 | 98.9 | – | – | – | – | – | – | – | –
4 | NC[C@@H]1O[C@H](O[C@H]2[C@@H](O)[C@H](O[C@@H]3[C@@H](O)[C@H](N)C[C@H](N)[C@H]3O[C@H]3O[C@H](CO)[C@@H](O)[C@H](O)[C@H]3N)O[C@@H]2CO)[C@H](N)[C@@H](O)[C@@H]1O [PAROMOMYCIN] | 40.3 | 86.6 | 2 | – | – | 46 | inactive | – | – | – | – | –
5 | COc1cc(/C=C/C(=O)C=C(SC)SC)cc(OC)c1OC | – | – | – | – | – | – | – | 66 | – | – | – | –
6 | COc1cc(/C=C/C(=O)/C=C(\Nc2ccccc2)SC)cc(OC)c1OC | 2.1 | 64.6 | 31 | 96.2 | – | 83 | – | – | Stable | Non-toxic | 64 | –
7 | COc1cc(/C=C/C(=O)/C=C(\Nc2ccc(Cl)cc2)SC)cc(OC)c1OC | 1.6 | 57.9 | 36 | 98.7 | – | 21 | – | – | – | – | – | –
8 | COc1cc(/C=C/C(=O)/C=C(\Nc2ccc(F)cc2)SC)cc(OC)c1OC | 1.2 | 43.4 | 36 | 97.9 | – | 72 | – | – | – | – | – | –
9 | Sodium stibogluconate | – | – | – | – | 89% | – | inactive | – | – | – | – | 7
